The values below come from ChEMBL document CHEMBL1152290, “Bis-pyranobenzoquinones as a new family of reversal agents of the multidrug resistance phenotype mediated by P-glycoprotein in mammalian cells and the protozoan parasite Leishmania” (J Med Chem, 2008).

Active and inactive are the calls of the source. No cut-off for these calls is given here.

The target of data set [1] is Multidrug resistance-associated protein 1 (Homo sapiens, UniProt P33527). Nature of the data set: Inhibition of MRP1 expressed in human 2008 cells assessed as calcein-AM accumulation at 10 uM by spectrofluorimetry. Format: cell-based. The conditions noted are these: human, 2008, 10 µM. Summed up: (§1)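 Transfected cell monolayers were incubated 2 h at 37 °C with or without 10 µM compound in DMEM plus 10% HIFBS. Substrates were 5 µM mitoxantrone for HEK293-BCRP (R482) or 2 µM calcein-AM for 2008-MRP1. Cells were washed twice, lysed overnight at 4 °C in the dark in 20 mM Tris-HCl pH 7.4 with 0.2% SDS, and lysate fluorescence was read on a microplate spectrofluorometer.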
Multidrug resistance-associated protein 1, sequence (P33527 whole entry): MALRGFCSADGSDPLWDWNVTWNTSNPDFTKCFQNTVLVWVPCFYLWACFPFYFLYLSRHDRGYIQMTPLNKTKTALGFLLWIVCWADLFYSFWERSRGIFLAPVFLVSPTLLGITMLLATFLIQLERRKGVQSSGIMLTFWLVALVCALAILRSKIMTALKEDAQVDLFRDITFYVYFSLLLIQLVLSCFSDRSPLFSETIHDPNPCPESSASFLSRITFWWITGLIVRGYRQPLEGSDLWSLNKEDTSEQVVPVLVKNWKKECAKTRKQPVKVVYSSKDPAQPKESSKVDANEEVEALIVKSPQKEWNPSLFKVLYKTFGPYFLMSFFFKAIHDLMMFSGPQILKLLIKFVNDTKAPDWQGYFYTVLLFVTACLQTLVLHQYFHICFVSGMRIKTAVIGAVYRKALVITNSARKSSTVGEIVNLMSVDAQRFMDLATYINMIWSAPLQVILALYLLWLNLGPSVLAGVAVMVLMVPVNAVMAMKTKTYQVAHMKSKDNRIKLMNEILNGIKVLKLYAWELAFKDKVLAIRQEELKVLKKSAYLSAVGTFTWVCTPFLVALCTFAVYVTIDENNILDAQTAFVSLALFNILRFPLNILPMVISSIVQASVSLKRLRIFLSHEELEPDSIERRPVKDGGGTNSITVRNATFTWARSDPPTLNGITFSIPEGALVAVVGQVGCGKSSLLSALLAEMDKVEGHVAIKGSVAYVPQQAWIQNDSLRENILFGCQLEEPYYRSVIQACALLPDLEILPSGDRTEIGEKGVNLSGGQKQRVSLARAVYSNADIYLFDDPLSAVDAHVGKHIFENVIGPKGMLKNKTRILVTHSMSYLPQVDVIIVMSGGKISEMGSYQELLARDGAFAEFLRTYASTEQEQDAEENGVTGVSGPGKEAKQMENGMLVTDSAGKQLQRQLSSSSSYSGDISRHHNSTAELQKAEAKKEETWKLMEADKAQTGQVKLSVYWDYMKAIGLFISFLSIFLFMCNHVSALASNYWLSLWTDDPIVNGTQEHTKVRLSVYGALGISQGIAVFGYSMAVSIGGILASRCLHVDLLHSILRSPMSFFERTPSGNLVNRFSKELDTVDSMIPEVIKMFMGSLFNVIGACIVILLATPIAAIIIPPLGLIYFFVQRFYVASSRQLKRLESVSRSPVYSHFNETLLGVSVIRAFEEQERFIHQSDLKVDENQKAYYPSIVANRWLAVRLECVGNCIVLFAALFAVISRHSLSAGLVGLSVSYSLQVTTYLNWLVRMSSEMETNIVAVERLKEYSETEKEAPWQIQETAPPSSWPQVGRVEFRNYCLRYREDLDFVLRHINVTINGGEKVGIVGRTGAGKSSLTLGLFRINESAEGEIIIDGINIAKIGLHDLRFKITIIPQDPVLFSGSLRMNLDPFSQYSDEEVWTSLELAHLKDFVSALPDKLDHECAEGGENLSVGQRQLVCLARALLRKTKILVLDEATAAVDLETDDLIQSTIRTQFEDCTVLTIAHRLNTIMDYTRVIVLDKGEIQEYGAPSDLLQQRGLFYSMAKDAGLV

The target of data set [2] is T1, Broad substrate specificity ATP-binding cassette transporter ABCG2 (Homo sapiens, UniProt Q9UNQ0).
T1 sequence (Q9UNQ0 whole entry): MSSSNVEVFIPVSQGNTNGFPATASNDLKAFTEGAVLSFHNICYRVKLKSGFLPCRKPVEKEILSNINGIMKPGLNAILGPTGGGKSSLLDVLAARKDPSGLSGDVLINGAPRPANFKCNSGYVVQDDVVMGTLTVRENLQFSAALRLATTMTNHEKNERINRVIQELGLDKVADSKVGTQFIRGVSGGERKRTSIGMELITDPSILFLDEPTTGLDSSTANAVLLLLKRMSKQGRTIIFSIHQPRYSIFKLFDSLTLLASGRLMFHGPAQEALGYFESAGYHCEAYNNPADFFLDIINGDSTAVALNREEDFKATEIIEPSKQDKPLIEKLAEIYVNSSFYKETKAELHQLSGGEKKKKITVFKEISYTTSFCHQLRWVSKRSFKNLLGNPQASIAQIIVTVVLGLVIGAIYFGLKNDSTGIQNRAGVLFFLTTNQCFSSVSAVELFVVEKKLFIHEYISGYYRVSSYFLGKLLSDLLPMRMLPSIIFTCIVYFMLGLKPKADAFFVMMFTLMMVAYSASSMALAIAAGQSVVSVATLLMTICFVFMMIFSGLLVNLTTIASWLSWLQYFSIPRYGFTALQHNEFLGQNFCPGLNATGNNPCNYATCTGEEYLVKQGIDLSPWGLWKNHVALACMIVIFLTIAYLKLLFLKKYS
Nature of the data set: Inhibition of BCRP expressed in HEK293 cells assessed as mitoxantrone accumulation at 10 uM by spectrofluorimetry. Format: cell-based. The conditions noted are these: hek293, 10 µM. In outline: as §1

Data set [3] concerns the target T2, ATP-dependent translocase ABCB1 (Homo sapiens, UniProt P08183). As to the kind of experiment: Inhibition of human MDR1 overexpressed in mouse NIH/3T3 cells assessed as daunorubicin accumulation at 10 uM by spectrofluorimetry. Format: cell-based. The conditions noted are these: nih3t3, 10 µM. Summed up: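 NIH-3T3 cells transfected with human MDR1-G185 were incubated 2 h at 37 °C with 10 µM daunorubicin, with or without 10 µM compound, in DMEM plus 10% HIFBS. Cells were washed twice, lysed in SDS/Tris buffer pH 7.4 overnight at 4 °C, and read by plate fluorometry. Uptake is expressed relative to wild-type NIH-3T3 accumulation (100%). Three independent experiments, ±SD.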

In data set [4] the target is T2, ATP-dependent translocase ABCB1. Nature of the data set: Inhibition of human MDR1 overexpressed in mouse NIH/3T3 cells assessed as daunorubicin accumulation by flow cytometry. Format: cell-based, NIH3T3. In outline:
(§2)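 MDR1 and wild-type NIH-3T3 cells were incubated 0.5 h at 37 °C in DMEM plus 10% HIFBS with 2 µM daunorubicin and varying compound concentrations. Cells were washed, trypsinized, taken up in cold PBS, gated to exclude debris, and FL2 fluorescence was measured. Signals were converted to % Pgp inhibition normalized to wild type and fitted to y = Bmax·x/(Ki + x). Three experiments in triplicate.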
Background: A flow cytometer gives signals particle by particle.

The test system of data set [5] is NIH3T3. As to the kind of experiment: Intrinsic cytotoxicity against mouse NIH/3T3 cells overexpressing MDR1 at 10 uM after 72 hrs by MTT assay. The conditions noted are these: NIH3T3, 72 h. Format: functional. In outline: (§3)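 Wild-type or MDR1 NIH-3T3 cells were plated at 3.5×10^3 per well and allowed to attach for 24 h at 37 °C under 5% CO2. Compound was then added at 10 µM and intrinsic cytotoxicity was measured by MTT colorimetric assay. Mean ±SD of three independent experiments performed in triplicate.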

The nature of data set [6]: Intrinsic cytotoxicity against wild type mouse NIH/3T3 cells at 10 uM after 72 hrs by MTT assay. Format: cell-based, NIH3T3. The conditions noted are these: wild type NIH/3T3 cells, read-out: INH. In outline: as §3
A general note: Tetrazolium dyes change colour on reduction, which living cells bring about.

Data set [7] has as its target T2, ATP-dependent translocase ABCB1. As to the kind of experiment: Inhibition of human MDR1 overexpressed in mouse NIH/3T3 cells assessed as daunorubicin accumulation by flow cytometry relative to control. Format: cell-based. The conditions noted are these: nih3t3. Summed up: as §2
Data set [8] deals with Leishmania tropica. Nature of the data set: Growth inhibition of Leishmania tropica promastigotes expressing MDR1 at 10 uM after 72 hrs by MTT assay in presence of daunorubicin relative to control. The conditions noted are these: for inhibition of growth at 10 µM: MDR1, 72 h, read-out: GI. Format: functional. In outline:
(§4)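 L. tropica promastigotes in log phase were resuspended at 6×10^6 cells/mL in modified RPMI 1640 with 20% heat-inactivated FBS and exposed to compound for 72 h at 28 °C. Viability was read by MTT. The resistant line overexpresses a Pgp-like transporter and is maintained in 150 µM daunorubicin.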

For data set [9], the system named is Leishmania tropica. As to the kind of experiment: Growth inhibition of wild type Leishmania tropica promastigotes at 10 uM after 72 hrs by MTT assay relative to control. Format: functional. As to conditions: read-out: GI. In outline: as §4
Data set [10] concerns NIH3T3. As to the kind of experiment: Resistance index, ratio of IC50 for mouse NIH/3T3 cells expressing MDR1 to IC50 for wild type mouse NIH/3T3 cells. Summed up: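 Cells were plated at 3.5×10^3 per well and attached for 24 h. MDR1 and wild-type NIH-3T3 cells were exposed for 72 h at 37 °C to increasing daunorubicin, with or without 10, 3 or 1 µM modulator. Growth was read by MTT, and IC50 came from four-parameter logistic fits. RI is the IC50 in MDR1 cells divided by the IC50 in wild-type cells. Three independent experiments.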

The nature of data set [11]: Intrinsic cytotoxicity against wild type mouse NIH/3T3 cells after 72 hrs by MTT assay. The conditions noted are these: NIH3T3, 72 h. Format: cell-based.
The test system of data set [12] is NIH3T3. As to the kind of experiment: Intrinsic cytotoxicity against mouse NIH/3T3 cells overexpressing MDR1 after 72 hrs by MTT assay. Format: functional, cell-based. The conditions noted are these: NIH3T3, 72 h.
Data set [13] in a line: Intrinsic cytotoxicity against wild type mouse NIH/3T3 cells at 3 uM after 72 hrs by MTT assay. As to conditions: wild type NIH/3T3 cells.
The test system of data set [14] is NIH3T3. As to the kind of experiment: Intrinsic cytotoxicity against mouse NIH/3T3 cells overexpressing MDR1 at 3 uM after 72 hrs by MTT assay. Format: functional. The conditions noted are these: NIH3T3, 72 h.

T2 sequence (P08183 whole entry): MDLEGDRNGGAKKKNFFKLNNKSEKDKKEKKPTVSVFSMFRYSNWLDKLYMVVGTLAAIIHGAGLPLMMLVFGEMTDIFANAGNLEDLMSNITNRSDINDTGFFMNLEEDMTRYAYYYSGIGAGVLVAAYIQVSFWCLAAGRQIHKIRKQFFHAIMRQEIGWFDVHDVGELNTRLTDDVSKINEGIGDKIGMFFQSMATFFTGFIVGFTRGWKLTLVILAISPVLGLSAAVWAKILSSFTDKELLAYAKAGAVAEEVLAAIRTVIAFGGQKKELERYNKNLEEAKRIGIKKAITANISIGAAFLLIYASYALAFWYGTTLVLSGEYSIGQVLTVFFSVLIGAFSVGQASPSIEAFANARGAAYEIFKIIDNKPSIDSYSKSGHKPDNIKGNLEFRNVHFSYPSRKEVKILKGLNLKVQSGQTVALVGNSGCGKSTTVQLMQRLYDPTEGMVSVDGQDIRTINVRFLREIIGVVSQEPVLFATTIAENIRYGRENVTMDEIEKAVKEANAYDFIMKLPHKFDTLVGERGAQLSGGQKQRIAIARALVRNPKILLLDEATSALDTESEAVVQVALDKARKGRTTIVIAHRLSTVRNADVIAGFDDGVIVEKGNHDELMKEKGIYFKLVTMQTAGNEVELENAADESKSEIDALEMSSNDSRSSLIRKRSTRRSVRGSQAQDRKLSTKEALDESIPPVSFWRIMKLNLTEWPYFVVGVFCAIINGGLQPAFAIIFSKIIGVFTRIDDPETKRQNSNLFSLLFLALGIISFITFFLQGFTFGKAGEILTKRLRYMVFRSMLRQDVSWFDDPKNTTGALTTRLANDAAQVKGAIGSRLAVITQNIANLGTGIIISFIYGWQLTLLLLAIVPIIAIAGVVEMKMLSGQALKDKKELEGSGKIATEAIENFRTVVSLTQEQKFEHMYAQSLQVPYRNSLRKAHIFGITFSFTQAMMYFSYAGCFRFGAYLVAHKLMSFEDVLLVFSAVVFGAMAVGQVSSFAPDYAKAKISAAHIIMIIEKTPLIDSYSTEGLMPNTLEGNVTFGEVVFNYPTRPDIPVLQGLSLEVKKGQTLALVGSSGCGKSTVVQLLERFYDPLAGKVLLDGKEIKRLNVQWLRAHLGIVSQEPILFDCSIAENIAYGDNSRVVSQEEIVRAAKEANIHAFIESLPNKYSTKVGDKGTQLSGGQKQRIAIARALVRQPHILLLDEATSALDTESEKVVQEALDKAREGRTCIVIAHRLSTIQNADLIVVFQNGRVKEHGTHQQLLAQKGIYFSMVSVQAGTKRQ

Take `C[C@@H]1CC[C@@H]2[C@@H](C1)C1=C(OC2(C)C)C(=O)C2=C(OC(C)(C)[C@@H]3CC[C@@H](C)C[C@@H]23)C1=O`: the Activity entry is “Not Active” in data set [1], “Not Active” in data set [2] and “Active” in data set [3]. Also, the Ki (in general, a measure of affinity in units of concentration, obtained from inhibition or displacement) in data set [4] amounted to 770 nM. Besides, in data set [5], the inhibition (usually how much of the control response was suppressed) at 10 µM came to 18.1%. The cytotoxicity at 72 h, 10 µM in data set [6] is 0%. In addition, in data set [7], the “inhibition (INH)” value is listed as 72%.

For `CC1(C)OC2=C(C(=O)C(=O)C3=C2OC(C)(C)[C@H]2COc4c(Br)cc(Br)cc4[C@@H]32)[C@@H]2c3cc(Br)cc(Br)c3OC[C@@H]21`, the outcome in data set [8] was inactive.

On to `CC1(C)OC2=C(C(=O)C(=O)C3=C2OC(C)(C)[C@H]2COc4ccc(Br)cc4[C@@H]32)[C@@H]2c3cc(Br)ccc3OC[C@@H]21`, for which the inhibition of growth at 10 µM in data set [8] was > 75%; in data set [9], 75%.

Take `CC1(C)OC2=C(C(=O)C(=O)C3=C2OC(C)(C)[C@H]2COc4c(Br)cc(Br)cc4[C@@H]32)[C@H]2c3cc(Br)cc(Br)c3OC[C@H]21`: in data set [8], the outcome was inactive.

As to `COc1ccc(CCN(C)CCCC(C#N)(c2ccc(OC)c(OC)c2)C(C)C)cc1OC` (stereo not drawn), the inhibition at 10 µM in [5] is 11.2%.

Take `COc1cccc2c1C(=O)c1c(O)c3c(c(O)c1C2=O)C[C@@](O)(C(C)=O)C[C@@H]3O[C@H]1C[C@H](N)[C@H](O)[C@H](C)O1` [DAUNORUBICIN]: in data set [10], the “Ratio IC50” value amounted to 23. The IC50 – broadly, the concentration that inhibits the measured activity by half – in data set [11] worked out at 44 nM; in data set [12], 1010 nM.

Regarding `C[C@H]1CC[C@@H]2[C@@H]1C1=C(OC2(C)C)C2=C(C(=O)C1=O)[C@H]1[C@@H](CC[C@@H]1C)C(C)(C)O2`, the inhibition of growth at 10 µM in [8] was > 75%.

Regarding `CC1(C)OC2=C(C(=O)C3=C(C2=O)[C@H]2c4cc(Br)ccc4OC[C@H]2C(C)(C)O3)[C@H]2c3cc(Br)ccc3OC[C@H]21`, the result in [8] was inactive.

As for `COc1ccc2c(c1)OC[C@H]1[C@@H]2C2=C(OC1(C)C)C1=C(C(=O)C2=O)[C@H]2c3ccc(OC)cc3OC[C@H]2C(C)(C)O1`, the Activity entry was “Not Active” in [1], “Not Active” in [2] and “Active” in data set [3]. The result in [8] was inactive. Also, the Ki in [4] stood at 420 nM. The inhibition at 10 µM in data set [5] worked out at 3.5%. Also, the cytotoxicity at 72 h, 10 µM in [6] was 9.7%. For the same compound, the “inhibition (INH)” value in data set [7] worked out at 105.8%.

In the case of `COc1ccc2c(c1)OC[C@H]1[C@@H]2C2=C(OC1(C)C)C1=C(C(=O)C2=O)[C@@H]2c3ccc(OC)cc3OC[C@@H]2C(C)(C)O1`, the Activity result is “Not Active” in [1], “Not Active” in [2] and “Active” in data set [3]. The inhibition of growth at 10 µM in data set [8] is > 75%. In addition, the Ki in data set [4] amounted to 1040 nM. In [5], this compound came in with an inhibition at 10 µM of 10.8%. Further, the cytotoxicity at 72 h, 10 µM in data set [6] was found to be 24.7%. The “inhibition (INH)” value in data set [7] turned out to be 112.5%.

Regarding `COc1ccc2c(c1)OC[C@@H]1[C@H]2C2=C(OC1(C)C)C(=O)C1=C(OC(C)(C)[C@@H]3COc4cc(OC)ccc4[C@H]13)C2=O`, the figures for the Activity result in data set [1], in data set [2] and in [3] were “Not Active”, “Not Active” and “Active”, respectively. Moreover, in data set [8], the outcome was inactive. The Ki in data set [4] was 510 nM. In data set [5], this compound showed an inhibition at 10 µM of 0%. In addition, the cytotoxicity at 72 h, 10 µM in data set [6] came to 6.5%. Moreover, the “inhibition (INH)” value in data set [7] is 104.3%.

In the case of `C[C@@H]1CC[C@H]2[C@H](C1)C1=C(OC2(C)C)C2=C(C(=O)C1=O)[C@H]1C[C@@H](C)CC[C@@H]1C(C)(C)O2`, the inhibition of growth at 10 µM in data set [8] was > 75%.

`O[C@@H](COc1cccc2ncccc12)CN1CCN([C@@H]2c3ccccc3[C@@H]3[C@H](c4ccccc42)C3(F)F)CC1` [ZOSUQUIDAR] gave a cytotoxicity at 72 h, 3 µM in data set [13] of 2.4%. This compound showed an inhibition at 10 µM in data set [5] of 3.1%. At 3 µM the inhibition in [14] was 3.1%. In addition, in [6], the cytotoxicity at 72 h, 10 µM came to 2.4%.

With `CC1(C)OC2=C(C(=O)C(=O)C3=C2OC(C)(C)[C@H]2COc4ccc(Br)cc4[C@@H]32)[C@H]2c3cc(Br)ccc3OC[C@H]21`, the outcome in [8] was inactive.

Regarding `CC1(C)OC2=C(C(=O)C(=O)C3=C2OC(C)(C)[C@H]2COc4ccc5ccccc5c4[C@@H]32)[C@@H]2c3c(ccc4ccccc34)OC[C@@H]21`, in data set [8], the inhibition of growth at 10 µM was found to be 100%.
